Source: PMC2828495 (Bioorganic & medicinal chemistry, 2010)

Tests used:
EcN68 SecA = EcN68 SecA (Escherichia coli, UniProt P10408); assay: EcN68 SecA ATPase inhibition; assay type: biochemical, E. coli
leaky mutant NR698 = assay: Antimicrobial test; assay type: cell-based, E. coli; settings: Figure 8
Summary of the method: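 E. coli NR698 (MC4100 imp4213), a strain with increased outer-membrane permeability. Log-phase cells at OD600 ~0.5 to 1.0 were diluted to OD600 0.05 and test compound (dissolved in DMSO) was added. Cultures containing 5% DMSO final were shaken at 37 °C, 1050 rpm, for 10 to 12 h. MIC was then determined.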

[1] = tested on: wild type E. coli strain MC4100; assay: Antimicrobial test; assay type: cell-based; settings: Figure 8
EcSecA = EcSecA (Escherichia coli, UniProt P10408); assay: Whole EcSecA ATPase inhibition; assay type: biochemical, E. coli
Summary of the method: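 Full-length E. coli SecA was over-expressed from pT7-SecA and purified. Each reaction held 5 µg SecA, 2 mM ATP, 50 mM Tris-HCl pH 7.6, 20 mM KCl, 20 mM NH4Cl, 1 mM DTT, 2 mM Mg(OAc)2 and 10% DMSO, run at 40 °C for 40 min. Malachite green, then 34% citric acid, was added; after 40 min at room temperature A660 gave Pi. Activity was expressed as % of no-compound control, at least in triplicate, with IC50 from inhibition curves.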

[2] = Solubility observation in the inhibition assay; assay type: physicochemical; settings: when approaching 100 µM

Sequence of EcN68 SecA (P10408 1-610): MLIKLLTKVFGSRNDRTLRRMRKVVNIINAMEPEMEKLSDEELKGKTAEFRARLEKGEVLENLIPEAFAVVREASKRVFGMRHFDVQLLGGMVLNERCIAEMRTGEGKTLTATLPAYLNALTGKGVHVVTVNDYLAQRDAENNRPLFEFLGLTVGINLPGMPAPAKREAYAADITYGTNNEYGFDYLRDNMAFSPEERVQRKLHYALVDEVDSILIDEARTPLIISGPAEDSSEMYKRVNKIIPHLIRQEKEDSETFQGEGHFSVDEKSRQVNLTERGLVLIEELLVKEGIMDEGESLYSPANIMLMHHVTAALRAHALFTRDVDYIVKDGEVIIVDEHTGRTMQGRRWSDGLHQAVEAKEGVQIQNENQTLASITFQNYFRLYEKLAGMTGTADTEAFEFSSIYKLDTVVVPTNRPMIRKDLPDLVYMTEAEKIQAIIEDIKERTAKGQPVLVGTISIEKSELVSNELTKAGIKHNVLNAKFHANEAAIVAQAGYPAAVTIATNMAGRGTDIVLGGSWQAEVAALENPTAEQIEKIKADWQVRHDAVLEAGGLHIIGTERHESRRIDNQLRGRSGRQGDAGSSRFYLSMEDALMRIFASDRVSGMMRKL
Sequence of EcSecA (P10408 whole entry): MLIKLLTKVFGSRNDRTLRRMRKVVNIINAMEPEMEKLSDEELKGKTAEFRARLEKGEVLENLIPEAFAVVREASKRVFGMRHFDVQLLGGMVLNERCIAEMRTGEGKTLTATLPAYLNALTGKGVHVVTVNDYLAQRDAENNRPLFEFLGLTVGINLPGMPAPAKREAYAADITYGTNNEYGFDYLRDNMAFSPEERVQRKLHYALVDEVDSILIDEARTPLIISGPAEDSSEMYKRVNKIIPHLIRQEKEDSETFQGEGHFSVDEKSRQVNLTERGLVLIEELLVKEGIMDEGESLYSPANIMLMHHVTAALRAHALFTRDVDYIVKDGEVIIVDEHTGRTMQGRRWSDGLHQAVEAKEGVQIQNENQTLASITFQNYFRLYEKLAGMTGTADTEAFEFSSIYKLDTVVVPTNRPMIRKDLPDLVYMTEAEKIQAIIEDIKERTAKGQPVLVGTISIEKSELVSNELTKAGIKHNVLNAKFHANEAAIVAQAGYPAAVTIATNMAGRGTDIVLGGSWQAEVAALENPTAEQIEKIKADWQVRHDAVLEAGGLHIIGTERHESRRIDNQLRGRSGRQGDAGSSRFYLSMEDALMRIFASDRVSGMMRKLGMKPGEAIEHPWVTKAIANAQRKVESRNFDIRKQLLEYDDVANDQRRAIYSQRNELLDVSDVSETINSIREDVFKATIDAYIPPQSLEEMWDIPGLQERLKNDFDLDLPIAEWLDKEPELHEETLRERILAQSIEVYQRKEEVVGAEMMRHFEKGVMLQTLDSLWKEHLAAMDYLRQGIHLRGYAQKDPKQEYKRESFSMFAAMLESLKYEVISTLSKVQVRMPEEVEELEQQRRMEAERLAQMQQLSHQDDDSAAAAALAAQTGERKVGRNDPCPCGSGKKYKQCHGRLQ

| SMILES | fold more potent than the hit compound(s) (EcN68 SecA) [fold] | antimicrobial activity (MIC) against NR698 (leaky mutant NR698) | antimicrobial activity (MIC) against MC4100 [1] | IC50 (EcN68 SecA) [µM] | IC50 (EcSecA) [µM] | solubility [2] |
| --- | --- | --- | --- | --- | --- | --- |
| N#Cc1c(-c2ccc(Br)cc2)nc(SCc2ccc(CSC3=NC(=O)C(C#N)C(c4ccc(Br)cc4)=N3)cc2)[nH]c1=O (stereo not drawn) [16g, 2,2'-(α,α’-Xylene)bis(sulfanediyl)bis-(6-(4-bromophenyl)-5-cyano-4-oxopyrimidine)] | 50 | – | – | – | – | – |
| N#Cc1c(-c2ccc(-c3ccccc3)cc2)nc(SCc2ccc(CSC3=NC(=O)C(C#N)C(c4ccc(-c5ccccc5)cc4)=N3)cc2)[nH]c1=O (stereo not drawn) [16h, 2,2'-(α,α’-Xylene)bis(sulfanediyl)bis-(6-(biphenyl-4-yl)-5-cyano-4-oxopyrimidine)] | 50 | did not exhibit significantly antimicrobial activities | neither 17h nor 16h exhibited inhibition effects | 2 | – | – |
| N#Cc1c(-c2ccc(-c3ccccc3)cc2)nc(SCc2ccccc2)[nH]c1=O [17h, S-Benzyl-5-cyano-6-(biphenyl-4-yl)-2-thiouracil] | – | most potent inhibition effects | neither 17h nor 16h exhibited inhibition effects | – | 60 | – |
| Cc1onc(-c2c(F)cccc2Cl)c1C(=O)Nc1ccc(Sc2ccccc2)nc1Sc1ccccc1 [compound 1] | – | – | – | – | – | started having solubility problems when approaching 100 µM |
